According to ChEMBL document CHEMBL4706770, “SD-91 as A Potent and Selective STAT3 Degrader Capable of Achieving Complete and Long-Lasting Tumor Regression” (ACS Med Chem Lett, 2021):
Calls of active or inactive are those of the source. No cut-off for these calls is given here.

Legend:
[1] = biological target: T1, Signal transducer and activator of transcription 4 (Homo sapiens) (UniProt Q14765); assay: Induction of STAT4 degradation in human SUP-M2 cells at 0.25 to 100 uM incubated for 14 hrs by Western blot analysis; format: cell-based; details: SUPM2, dose 0.25-100 µM
T1 sequence (whole entry): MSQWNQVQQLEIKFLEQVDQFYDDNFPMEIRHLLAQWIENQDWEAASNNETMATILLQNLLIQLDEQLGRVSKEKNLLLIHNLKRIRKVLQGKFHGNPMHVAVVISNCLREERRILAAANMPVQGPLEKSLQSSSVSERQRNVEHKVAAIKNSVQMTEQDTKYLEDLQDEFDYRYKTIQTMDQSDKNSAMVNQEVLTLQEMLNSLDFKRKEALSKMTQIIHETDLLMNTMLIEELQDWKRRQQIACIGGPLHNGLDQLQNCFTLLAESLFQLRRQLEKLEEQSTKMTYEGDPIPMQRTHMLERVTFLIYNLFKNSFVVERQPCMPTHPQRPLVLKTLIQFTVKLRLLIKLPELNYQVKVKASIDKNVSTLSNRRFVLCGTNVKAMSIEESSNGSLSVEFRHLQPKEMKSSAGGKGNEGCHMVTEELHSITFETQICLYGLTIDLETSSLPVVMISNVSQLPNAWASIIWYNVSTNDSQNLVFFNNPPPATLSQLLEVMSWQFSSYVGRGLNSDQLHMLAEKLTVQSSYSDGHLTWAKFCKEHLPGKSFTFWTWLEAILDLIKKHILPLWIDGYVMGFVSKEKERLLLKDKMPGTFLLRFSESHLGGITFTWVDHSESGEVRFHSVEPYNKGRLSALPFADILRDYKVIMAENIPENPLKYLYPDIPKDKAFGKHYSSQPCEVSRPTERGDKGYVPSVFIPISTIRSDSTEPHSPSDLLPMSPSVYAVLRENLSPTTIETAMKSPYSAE

[2] = Drug metabolism in complete cell culture medium assessed as (2-(((5S,8S,10aR)-8-(((S)-5-amino-1-(benzhydrylamino)-1,5-dioxopentan-2-yl)carbamoyl)-3-(8-(2-(2,6-dioxopiperidin-3-yl)-1-oxoisoindolin-4-yl)oct-7-ynoyl)-6-oxodecahydropyrrolo[1,2-a][1,5]diazocin-5-yl)carbamoyl)-1H-indole-5-carbonyl)phosphonic acid after 24 hrs by LC/MS/MS analysis
In short: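 Parent compound incubated in the cell culture medium used for the cellular assays, with or without cells, at 37 °C. Percentages of the hydrolysis product and the glutarimide ring-opened product measured at time points up to 96 h.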

[3] = Stability of compound in buffer pH 8 assessed as conversion to (2-(((5S,8S,10aR)-8-(((S)-5-amino-1-(benzhydrylamino)-1,5-dioxopentan-2-yl)carbamoyl)-3-(8-(2-(2,6-dioxopiperidin-3-yl)-1-oxoisoindolin-4-yl)oct-7-ynoyl)-6-oxodecahydropyrrolo[1,2-a][1,5]diazocin-5-yl)carbamoyl)-1H-indole-5-carbonyl)phosphonic acid by measuring half life at 37 degC by LC/MS/MS analysis; format: physicochemical
In short: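 SD-36 incubated in pH 8 buffer at 37 °C; percentages of parent and hydrolysis products followed over time; half-life of conversion derived from the time course.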

Mus musculus = assay: In vivo induction of STAT1 degradation in SCID mouse xenografted with human MOLM16 cells assessed as reduction in STAT1 in tumor tissue at 50 mg/kg, iv measured after 24 hrs by immunoblotting analysis; format: functional, organism-based
In short: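 SCID mice bearing MOLM-16 tumors given a single iv dose of 50 mg/kg or dosing vehicle. Tumor lysates immunoblotted for STAT3, STAT1 and STAT6 at time points from 1 h to at least 24 h.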

[4] = biological target: T2, Signal transducer and activator of transcription 4 (Homo sapiens, UniProt Q14765); assay: Binding affinity to human recombinant STAT4 assessed as dissociation constant incubated for 15 mins by biolayer interferometry
T2 sequence (Q14765 whole entry): T1 sequence (whole entry)
In short: (§1)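 Biolayer interferometry with recombinant human STAT1, STAT2, STAT3, STAT4, STAT5A, STAT5B or STAT6 proteins containing their SH2 domain. Compound run in 2× serial dilutions from 200 nM. Kd taken from steady-state fitting of equilibrium responses against concentration using a 1:1 binding model.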

[5] = biological target: T3, Signal transducer and activator of transcription 6 (Homo sapiens, UniProt P42226); assay: Binding affinity to human recombinant STAT6 assessed as dissociation constant incubated for 15 mins by biolayer interferometry; in short: as §1
T3 sequence (P42226 whole entry): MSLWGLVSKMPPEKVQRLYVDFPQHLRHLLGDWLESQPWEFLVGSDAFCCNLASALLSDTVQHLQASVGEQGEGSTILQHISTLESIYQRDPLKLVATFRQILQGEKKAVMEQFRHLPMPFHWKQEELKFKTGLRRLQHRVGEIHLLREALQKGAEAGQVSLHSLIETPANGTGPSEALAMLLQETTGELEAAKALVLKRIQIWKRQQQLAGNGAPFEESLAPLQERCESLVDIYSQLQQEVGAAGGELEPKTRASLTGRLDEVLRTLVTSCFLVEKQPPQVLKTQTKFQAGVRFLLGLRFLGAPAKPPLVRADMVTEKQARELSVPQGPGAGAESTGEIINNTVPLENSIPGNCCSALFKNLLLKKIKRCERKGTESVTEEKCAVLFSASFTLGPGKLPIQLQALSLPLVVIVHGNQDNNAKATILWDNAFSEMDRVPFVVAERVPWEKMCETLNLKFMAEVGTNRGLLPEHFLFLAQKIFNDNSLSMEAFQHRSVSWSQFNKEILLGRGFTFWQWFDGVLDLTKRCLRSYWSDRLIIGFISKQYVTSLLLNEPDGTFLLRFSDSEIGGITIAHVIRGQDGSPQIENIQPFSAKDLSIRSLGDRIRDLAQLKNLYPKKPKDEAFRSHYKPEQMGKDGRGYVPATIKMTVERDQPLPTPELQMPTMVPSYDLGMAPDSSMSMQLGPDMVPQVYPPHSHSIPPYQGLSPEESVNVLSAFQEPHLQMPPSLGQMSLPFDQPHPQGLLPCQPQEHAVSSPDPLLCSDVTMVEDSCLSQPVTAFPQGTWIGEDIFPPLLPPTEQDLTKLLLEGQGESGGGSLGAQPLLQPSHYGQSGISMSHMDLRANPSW

[6] = biological target: Signal transducer and activator of transcription 3 (Homo sapiens, UniProt P40763); assay: Induction of STAT3 degradation in human SUP-M2 cells incubated for 4 hrs by western blot analysis; format: cell-based
Sequence of Signal transducer and activator of transcription 3 (P40763 whole entry): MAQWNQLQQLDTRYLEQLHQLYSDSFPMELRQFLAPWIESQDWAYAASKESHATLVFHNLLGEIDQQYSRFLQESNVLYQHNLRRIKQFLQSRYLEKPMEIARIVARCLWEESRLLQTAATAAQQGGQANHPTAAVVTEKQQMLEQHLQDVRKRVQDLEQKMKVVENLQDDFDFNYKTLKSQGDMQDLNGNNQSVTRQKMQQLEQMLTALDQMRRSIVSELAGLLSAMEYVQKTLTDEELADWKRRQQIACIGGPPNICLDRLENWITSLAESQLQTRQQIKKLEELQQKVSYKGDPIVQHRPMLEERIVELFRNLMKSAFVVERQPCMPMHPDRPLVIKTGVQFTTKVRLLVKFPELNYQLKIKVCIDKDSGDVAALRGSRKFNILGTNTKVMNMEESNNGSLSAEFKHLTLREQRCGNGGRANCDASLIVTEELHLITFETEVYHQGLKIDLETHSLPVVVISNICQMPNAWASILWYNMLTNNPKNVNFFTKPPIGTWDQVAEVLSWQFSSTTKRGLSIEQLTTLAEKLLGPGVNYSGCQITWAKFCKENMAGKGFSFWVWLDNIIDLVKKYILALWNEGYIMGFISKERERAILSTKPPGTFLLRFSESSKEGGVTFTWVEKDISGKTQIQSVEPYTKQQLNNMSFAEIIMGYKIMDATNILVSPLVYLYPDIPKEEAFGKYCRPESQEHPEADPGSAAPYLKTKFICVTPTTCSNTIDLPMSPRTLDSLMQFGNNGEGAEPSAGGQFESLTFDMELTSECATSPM
In short: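 Cells treated 4 h with compounds across 25 nM to 100 μM; STAT proteins detected by Western blot with GAPDH as loading control; STAT3 DC50 estimated by densitometry of STAT3 relative to GAPDH. Applies to MOLM-16 for all STATs, and to SU-DHL-1 and SUP-M2 for STAT3.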

[7] = Antitumor activity against human MOLM16 cells xenografted in SCID mouse assessed as tumor growth at 25 mg/kg, iv administered weekly measured after 2 weeks relative to control; format: functional
In short: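 SCID mice bearing MOLM-16 xenografts given compound iv once weekly at 25 or 50 mg/kg. Tumor volume and body weight measured every 2 days. Growth inhibition expressed against vehicle-treated controls.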

For `CC(=O)N1CC[C@H]2CC[C@@H](C(=O)N[C@@H](CCC(N)=O)C(=O)NC(c3ccccc3)c3ccccc3)N2C(=O)[C@@H](NC(=O)c2cc3cc(C(=O)P(=O)(O)O)ccc3[nH]2)C1`, which Activity [1] is on record?
Its Activity is “inactive”.

With `CC(=O)N1CC[C@H]2CC[C@@H](C(=O)N[C@@H](CCC(N)=O)C(=O)NC(c3ccccc3)c3ccccc3)N2C(=O)[C@@H](NC(=O)c2cc3cc(C(F)(F)P(=O)(O)O)ccc3[nH]2)C1` as the compound, how does the Activity [1] read?
The Activity was “inactive”.

Which Drug metabolism [2] does the source give for `NC(=O)CC[C@H](NC(=O)[C@@H]1CC[C@@H]2CCN(C(=O)CCCCCC#Cc3cccc4c3CN(C3CCC(=O)NC3=O)C4=O)C[C@H](NC(=O)c3cc4cc(C(F)(F)P(=O)(O)O)ccc4[nH]3)C(=O)N21)C(=O)NC(c1ccccc1)c1ccccc1` (some centres undefined) here?
The Drug metabolism was 90%.

What about the t1/2 [3] of the same compound?
The t1/2 was 4 h.

With `NC(=O)CC[C@H](NC(=O)[C@@H]1CC[C@@H]2CCN(C(=O)CCCCCC#Cc3cccc4c3CN(C3CCC(=O)NC3=O)C4=O)C[C@H](NC(=O)c3cc4cc(C(=O)P(=O)(O)O)ccc4[nH]3)C(=O)N21)C(=O)NC(c1ccccc1)c1ccccc1` (some centres undefined) as the compound, how does the Activity (Mus musculus) read?
Its Activity is “inactive”.

And the Kd [4]?
Its Kd is over 10 nM.

And the Kd [5]?
Its Kd is over 10 nM.

And the DC50 [6]?
Its DC50 is 1200 nM.

And the Activity [7]?
Its Activity is 87%.
